The source of these data is ChEMBL document CHEMBL1125327, “Conformationally restricted deltorphin analogues” (J Med Chem, 1992).

The term IC50 denotes the concentration at which inhibition is half-maximal. For orientation: Ki means a measure of affinity in units of concentration, obtained from inhibition or displacement.

Test [1] has as its target T1, Delta-type opioid receptor (Mus musculus, UniProt P32300). Put plainly: (§1) Inhibition of electrically evoked contractions in mouse vas deferens. It counts as functional.
Test [2] deals with Mu-type opioid receptor (Cavia porcellus, UniProt P97266). Put plainly: Inhibition of electrically evoked contractions in Guinea pig ileum. It counts as functional, tissue-based. Put shortly:
(§2)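 Isolated guinea pig ileum or mouse vas deferens, electrically stimulated; agonist IC50 taken as inhibition of evoked contractions from log dose–response curves. A [Leu5]enkephalin standard curve was run on each preparation and test IC50 values normalised to it. Antagonist Ke derived from IC50 ratio with and without a fixed antagonist concentration.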

The target of test [3] is T2, Delta-type opioid receptor (Rattus norvegicus, UniProt P33533). Put plainly: Inhibition of [3H]- ]DSLET binding to delta receptor from rat brain membrane. Put shortly:
(§3)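 Displacement of 0.78 nM [3H]DSLET from rat brain membrane preparations, incubated 2 h at 0 °C. IC50 from log dose–displacement curves, converted to Ki via Cheng–Prusoff with a [3H]DSLET Kd of 2.6 nM.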

Test [4] has as its target T3, Mu-type opioid receptor (Rattus norvegicus, UniProt P33535). Put plainly: Inhibition of [3H]- ]DAMGO binding to mu receptor from rat brain membrane. Put shortly:
(§4)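 Displacement of 0.72 nM [3H]DAMGO from rat brain membranes; 2 h incubation at 0 °C. IC50 read from log dose–displacement curves; Ki calculated by Cheng–Prusoff equation using Kd 1.3 nM for [3H]DAMGO.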

In test [5] the target is T3, Mu-type opioid receptor. Put plainly: (§5) Inhibition of [3H]- ]DAMGO binding to Opioid receptor mu 1 from rat brain membrane. Put shortly:
as §4

Test [6] addresses T2, Delta-type opioid receptor. Put plainly: Inhibition of [3H]- ]DSLET binding to Opioid receptor delta 1 from rat brain membrane. Put shortly:
as §3

Test [7] addresses T3, Mu-type opioid receptor. The test is described as §5. Put shortly:
as §4
The source holds these as a separate data set.

Test [8] deals with T3, Mu-type opioid receptor. Put plainly: Inhibition of [3H]- ]DAMGO binding to opioid receptor mu from rat brain membrane.
The target in test [9] is T2, Delta-type opioid receptor. Put plainly: Inhibition of [3H]- ]DSLET binding to opioid receptor delta from rat brain membrane. Put shortly:
as §3

Test [10] concerns the target T1, Delta-type opioid receptor. The description is as §1. It counts as functional. Put shortly:
as §2
The source holds these as a separate data set.

Positions of bridges follow the written chain, without caps; N, C: chain ends. Non-standard residues stand in square brackets, D forms with d. Residues, ends and D or L forms follow the SMILES beside them. Tic = O=C(O)[C@@H]1Cc2ccccc2CN1; Aic = NC1(C(=O)O)Cc2ccccc2C1; Nle = CCCC[C@H](N)C(=O)O

T3 sequence (P33535 whole entry): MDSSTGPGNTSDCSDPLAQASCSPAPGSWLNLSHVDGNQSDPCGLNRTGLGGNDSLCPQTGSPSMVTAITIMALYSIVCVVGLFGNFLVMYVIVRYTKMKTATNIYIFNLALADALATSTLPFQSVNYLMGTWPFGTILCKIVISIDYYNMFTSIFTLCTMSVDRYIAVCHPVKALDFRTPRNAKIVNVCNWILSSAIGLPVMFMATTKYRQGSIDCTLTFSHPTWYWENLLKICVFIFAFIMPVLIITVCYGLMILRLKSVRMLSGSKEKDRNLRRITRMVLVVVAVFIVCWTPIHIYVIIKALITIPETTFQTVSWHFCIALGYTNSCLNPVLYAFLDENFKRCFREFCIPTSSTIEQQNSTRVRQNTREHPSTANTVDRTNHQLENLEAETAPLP
T1 sequence (P32300 whole entry): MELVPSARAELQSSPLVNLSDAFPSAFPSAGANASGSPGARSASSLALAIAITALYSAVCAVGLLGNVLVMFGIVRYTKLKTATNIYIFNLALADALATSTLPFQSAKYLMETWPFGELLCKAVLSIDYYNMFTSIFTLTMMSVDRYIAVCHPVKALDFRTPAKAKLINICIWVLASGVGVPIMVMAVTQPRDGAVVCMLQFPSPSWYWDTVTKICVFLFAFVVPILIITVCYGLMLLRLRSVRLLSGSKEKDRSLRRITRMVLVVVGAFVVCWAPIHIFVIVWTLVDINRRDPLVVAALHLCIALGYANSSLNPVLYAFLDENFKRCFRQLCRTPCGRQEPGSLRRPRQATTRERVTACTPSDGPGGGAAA
T2 sequence (P33533 whole entry): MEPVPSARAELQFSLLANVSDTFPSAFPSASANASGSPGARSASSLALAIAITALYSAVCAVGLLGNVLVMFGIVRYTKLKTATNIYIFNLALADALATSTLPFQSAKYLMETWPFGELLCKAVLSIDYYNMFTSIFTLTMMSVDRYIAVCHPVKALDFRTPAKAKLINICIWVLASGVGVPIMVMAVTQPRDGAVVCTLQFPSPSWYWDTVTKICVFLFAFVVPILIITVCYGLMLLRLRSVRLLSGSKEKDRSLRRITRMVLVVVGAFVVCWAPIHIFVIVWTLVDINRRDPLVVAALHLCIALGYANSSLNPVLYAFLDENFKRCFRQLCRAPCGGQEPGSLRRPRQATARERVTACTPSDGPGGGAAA
Mu-type opioid receptor (Cavia porcellus, UniProt P97266), sequence (P97266 whole entry): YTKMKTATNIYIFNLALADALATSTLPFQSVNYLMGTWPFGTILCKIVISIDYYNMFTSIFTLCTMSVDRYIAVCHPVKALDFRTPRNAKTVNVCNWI

On to `CC(C)[C@H](NC(=O)[C@@H]1CCC(=O)NCCCC[C@@H](NC(=O)[C@@H](N)Cc2ccc(O)cc2)C(=O)N[C@@H](Cc2ccccc2)C(=O)N1)C(=O)N[C@H](C(=O)NCC(N)=O)C(C)C`, for which the IC50 in test [1] came to 0.467 nM; at Mu-type opioid receptor [2], 102 nM. Moreover, the Ki in test [3] was determined as 3.66 nM; on Mu-type opioid receptor [4], 17.5 nM.

In the case of `CC(C)[C@@H]1NC(=O)[C@@H](NC(=O)[C@H](Cc2ccccc2)NC(=O)[C@@H](C)NC(=O)[C@@H](N)Cc2ccc(O)cc2)CC(=O)NCCC[C@@H](C(N)=O)NC(=O)[C@H](C(C)C)NC1=O`, the IC50 in test [1] stood at 90.5 nM; at Mu-type opioid receptor [2], 251 nM. Moreover, the inhibition constant (Ki) in test [3] amounted to 562 nM; at Mu-type opioid receptor [4], 338 nM.

For `CC(C)[C@@H]1NC(=O)[C@@H](NC(=O)[C@H](Cc2ccccc2)NC(=O)CNC(=O)[C@@H](N)Cc2ccc(O)cc2)CCC(=O)NCCCC[C@@H](C(N)=O)NC(=O)[C@H](C(C)C)NC1=O` (H-YGFEVVK-NH2; lactam 4-7), the results for the IC50 (in [1]; against Mu-type opioid receptor [2]) were 919 nM and 3880 nM, respectively. In addition, the Ki is 724 nM in test [3] and 955 nM at Mu-type opioid receptor [4].

Turning to `CCCC[C@H](NC(=O)[C@H](CC(C)C)NC(=O)[C@H](Cc1ccccc1)NC(=O)[C@H](Cc1ccccc1)NC(=O)[C@@H]1Cc2ccccc2CN1C(=O)[C@@H](N)Cc1ccc(O)cc1)C(=O)N[C@@H](CC(=O)O)C(N)=O` (H-Y[Tic]FFL[Nle]D-NH2), the 50% inhibitory concentration (IC50) (in [1]; on Mu-type opioid receptor [2]) was more than 10000 nM each time. The inhibition constant Ki at Mu-type opioid receptor [5] was 4150 nM; in [6], 8.27 nM.

As for `CC(C)[C@H](NC(=O)[C@H](CC(=O)O)NC(=O)[C@@H]1Cc2ccccc2CN1C(=O)[C@@H](C)NC(=O)[C@@H](N)Cc1ccc(O)cc1)C(=O)N[C@H](C(=O)NCC(N)=O)C(C)C` (H-Y[dA][Tic]DVVG-NH2), the IC50 in test [1] is 481 nM; on Mu-type opioid receptor [2], 14500 nM. Also, the Ki at Mu-type opioid receptor [5] came to 15200 nM; on Mu-type opioid receptor [7], 4960 nM.

As to `CC(C)[C@H](NC(=O)[C@H](CC(=O)O)NC(=O)C1(NC(=O)[C@@H](C)NC(=O)[C@@H](N)Cc2ccc(O)cc2)CCc2ccccc2C1)C(=O)N[C@H](C(=O)NCC(N)=O)C(C)C` (stereo in doubt; 3), the IC50 was 0.163 nM in [1] and 1380 nM at Mu-type opioid receptor [2]. The Ki at Mu-type opioid receptor [8] is 1410 nM; in [9] it was 6.52 nM.

In the case of `CC(C)[C@H](NC(=O)[C@H](CC(=O)O)NC(=O)C1(NC(=O)[C@@H](C)NC(=O)[C@@H](N)Cc2ccc(O)cc2)CCc2ccccc2C1)C(=O)N[C@H](C(=O)NCC(N)=O)C(C)C` (stereo in doubt; 2), the IC50 in test [1] amounted to 0.115 nM; on Mu-type opioid receptor [2], 1820 nM. For the same molecule, the figures for the Ki (on Mu-type opioid receptor [5]; in test [6]) were 671 nM and 5.36 nM, respectively.

As for `CC(C)[C@H](NC(=O)[C@H](CC(=O)O)NC(=O)[C@H](Cc1ccccc1)NC(=O)[C@@H](C)NC(=O)[C@@H](N)Cc1ccc(O)cc1)C(=O)N[C@H](C(=O)NCC(N)=O)C(C)C` [DELTORPHIN C], the IC50 at Mu-type opioid receptor [2] came to 854 nM. Further, the Ki came to 262 nM on Mu-type opioid receptor [8] and 1.44 nM in test [9].

Take `CSCC[C@H](NC(=O)[C@H](CC(C)C)NC(=O)[C@H](Cc1cnc[nH]1)NC(=O)[C@H](Cc1ccccc1)NC(=O)[C@@H](CCSC)NC(=O)[C@@H](N)Cc1ccc(O)cc1)C(=O)N[C@@H](CC(=O)O)C(N)=O` (stereo in doubt; 7) [DELTORPHIN A]: the concentration for half-maximal inhibition (IC50) is 98.3 nM in test [1] and 4420 nM against Mu-type opioid receptor [2]. Moreover, the inhibition constant Ki in [3] worked out at 290 nM; on Mu-type opioid receptor [4] it was 143 nM.

Turning to `CC(C)[C@H](NC(=O)[C@H](CC(=O)O)NC(=O)[C@H](Cc1ccccc1)NC(=O)[C@@H]1Cc2ccccc2CN1C(=O)[C@@H](N)Cc1ccc(O)cc1)C(=O)N[C@H](C(=O)NCC(N)=O)C(C)C` (H-Y[Tic]FDVVG-NH2), the IC50 in test [1] is 22.8 nM; against Mu-type opioid receptor [2], more than 65000 nM. For the same molecule, the Ki was 9230 nM on Mu-type opioid receptor [5] and 6.49 nM in test [6].

As to `CC(C)[C@@H]1NC(=O)[C@H](CC(=O)O)NC(=O)[C@H](Cc2ccccc2)NC(=O)[C@H](NC(=O)[C@@H](N)Cc2ccc(O)cc2)CCCCNC(=O)CC[C@@H](C(N)=O)NC(=O)[C@H](C(C)C)NC1=O`, the values for the concentration for half-maximal inhibition (IC50) (in test [1]; against Mu-type opioid receptor [2]) were 17.3 nM and 380 nM, respectively. The Ki in test [3] was 248 nM; at Mu-type opioid receptor [4], 891 nM.

Regarding `CC(C)[C@H](NC(=O)[C@H](CC(=O)O)NC(=O)C1(NC(=O)[C@@H](C)NC(=O)[C@@H](N)Cc2ccc(O)cc2)Cc2ccccc2C1)C(=O)N[C@H](C(=O)NCC(N)=O)C(C)C` (H-Y[dA][Aic]DVVG-NH2), the results for the IC50 (in test [1]; against Mu-type opioid receptor [2]) were 0.0803 nM and 290 nM, respectively. The Ki on Mu-type opioid receptor [5] came out at 207 nM; in test [6], 4.96 nM.

Take `CC(C)[C@H](NC(=O)[C@H](CC(=O)O)NC(=O)[C@@H](Cc1ccccc1)NC(=O)[C@@H](C)NC(=O)[C@@H](N)Cc1ccc(O)cc1)C(=O)N[C@H](C(=O)NCC(N)=O)C(C)C`: it took 11900 nM to reach half-maximal inhibition on Mu-type opioid receptor [2] (IC50). For the same molecule, the inhibitory constant (Ki) at Mu-type opioid receptor [5] stood at 8650 nM; in [6], 67.2 nM.

For `CCCC[C@H](NC(=O)[C@H](CC(C)C)NC(=O)[C@H](Cc1cnc[nH]1)NC(=O)[C@H](Cc1ccccc1)NC(=O)[C@@H](CCCC)NC(=O)[C@@H](N)Cc1ccc(O)cc1)C(=O)N[C@@H](CC(=O)O)C(N)=O`, the IC50 was determined as 241 nM against Mu-type opioid receptor [2] and 0.712 nM in test [10]. The results for the inhibitory constant (Ki) (in test [3]; at Mu-type opioid receptor [4]) were 0.665 nM and 117 nM, respectively.

As to `CSCC[C@H](NC(=O)[C@H](CC(C)C)NC(=O)[C@H](Cc1cnc[nH]1)NC(=O)[C@H](Cc1ccccc1)NC(=O)[C@@H](CCSC)NC(=O)[C@@H](N)Cc1ccc(O)cc1)C(=O)N[C@@H](CC(=O)O)C(N)=O` (stereo in doubt; 12) [DELTORPHIN A], the IC50 in test [1] was 0.695 nM; against Mu-type opioid receptor [2], 281 nM. Besides, the inhibition constant Ki in test [3] turned out to be 2.13 nM; on Mu-type opioid receptor [4], 415 nM.
